Assays:
[1] = Chemical stability in phosphate buffer assessed as hydrolysis half life at pH 2.0; assay type: physicochemical
Method in brief: (§1)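 Prodrug, 1 mM in DMSO, diluted into 10 mM phosphate buffer at pH 2.0 or 7.4, ionic strength 0.1 set with NaCl, final 5% DMSO. Held at 37 ± 0.5 °C in screw-capped vials. Samples drawn over time, filtered and analysed by HPLC. Half-life from linear regression of a pseudo-first-order plot.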

[2] = test system: Human immunodeficiency virus 1; experiment: Antiviral activity against HIV1 LAI infected in PBM cells; conditions: Human immunodeficiency virus 1, LAI, PBMC
[3] = test system: Vero; experiment: Cytotoxicity against african green monkey Vero cells after 2 days by MTT assay; conditions: Chlorocebus sabaeus, 48 h
[4] = test system: CCRF-CEM; experiment: Cytotoxicity against human CEM cells after 3 days by MTT assay; assay type: cell-based; conditions: 72 h
Method in brief: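 CEM T-lymphoblastoid cells in log phase, seeded at 2.5×10^3 cells/well with 10-fold serial dilutions of drug. Incubated 3 days at 37 °C in humidified 5% CO2-air. MTT dye added overnight, then solubilization for 5 h and read at 570 nm. IC50 from the concentration-response curve by the median effect method.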

[5] = Chemical stability in Tris-HCl buffer assessed as hydrolysis half life at pH 8 in presence of porcine esterase; assay type: physicochemical; conditions: pig, isolated protein
Method in brief: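 Prodrug at 1.4 mM final in pH 8.0 Tris-HCl with 5% DMSO and 20 μg/mL porcine esterase, incubated at 37 ± 0.5 °C. Aliquots quenched in ice-cold methanol/acetonitrile 1/1, filtered and analysed by HPLC. Enzyme activity checked with ethyl butyrate substrate.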

[6] = test system: PBMC; experiment: Cytotoxicity against human PBM cells after 4 days by MTT assay; conditions: 96 h
[7] = Chemical stability in phosphate buffer assessed as hydrolysis half life at pH 7.4; assay type: physicochemical; method in brief: as §1

Structure (SMILES) | t1/2 [1] | EC50 [2] | EC90 [2] | t1/2 [5] | t1/2 [7] | IC50 [3] | IC50 [4] | IC50 [6]
Cc1cn([C@H]2CO[C@@H](COC(=O)[C@@H](N)CCC(=O)O)O2)c(=O)[nH]c1=O.Cl | 3.17 h | 0.89 µM | 6.3 µM | 0.223 h | 4 h | > 100 µM | > 100 µM | > 100 µM
Cc1cn([C@H]2CO[C@@H](COCOC(=O)C(C)(C)C)O2)c(=O)[nH]c1=O | – | 1.4 µM | 9.7 µM | 0.293 h | – | > 100 µM | > 100 µM | > 100 µM
Cc1cn([C@H]2CO[C@@H](COC(=O)[C@H](N)C(C)C)O2)c(=O)[nH]c1=O.Cl | 12.2 h | 0.98 µM | 6.5 µM | 0.323 h | 30 h | > 100 µM | > 100 µM | > 100 µM
Cc1cn([C@H]2CO[C@@H](COC(=O)[C@@H](N)C(C)C)O2)c(=O)[nH]c1=O.Cl | 16 h | 0.56 µM | 4.9 µM | 0.315 h | 36.67 h | > 100 µM | > 100 µM | > 100 µM
Cc1cn([C@H]2CO[C@@H](COC(=O)C3CCCCC3)O2)c(=O)[nH]c1=O | 30.83 h | 1.3 µM | 3.9 µM | 0.322 h | 53.33 h | > 100 µM | > 100 µM | > 100 µM
Cc1cn([C@H]2CO[C@@H](COC(=O)[C@H](N)Cc3ccccc3)O2)c(=O)[nH]c1=O.Cl | 7.17 h | 1 µM | 5.2 µM | 0.26 h | 15.7 h | > 100 µM | > 100 µM | > 100 µM
CC(=O)OC[C@@H]1OC[C@H](n2cc(C)c(=O)[nH]c2=O)O1 | 26.33 h | 2.9 µM | 12.3 µM | 0.272 h | 44.17 h | > 100 µM | 99.4 µM | > 100 µM
Cc1cn([C@H]2CO[C@@H](COC(=O)C(C)(C)N)O2)c(=O)[nH]c1=O.Cl | 15.3 h | 2.2 µM | 7.6 µM | 0.223 h | 31.17 h | > 100 µM | > 100 µM | > 100 µM
Cc1cn([C@H]2CO[C@@H](COC(=O)C3CC3)O2)c(=O)[nH]c1=O | 20 h | 4.7 µM | 15.1 µM | 0.288 h | 46.67 h | > 100 µM | > 100 µM | > 100 µM
Cc1cn([C@H]2CO[C@@H](COC(=O)[C@@H](N)Cc3ccccc3)O2)c(=O)[nH]c1=O.Cl | 9.17 h | 0.88 µM | 4.4 µM | 0.243 h | 17.83 h | > 100 µM | > 100 µM | > 100 µM
Cc1cn([C@H]2CO[C@@H](COC(=O)[C@@H]3CCCN3)O2)c(=O)[nH]c1=O.Cl | 3.83 h | 1.4 µM | 7.3 µM | 0.227 h | 6.33 h | > 100 µM | > 100 µM | > 100 µM
Cc1cn([C@H]2CO[C@@H](COC(=O)C(C)(C)C)O2)c(=O)[nH]c1=O | 21.67 h | 1.3 µM | 14.5 µM | 0.283 h | 46.33 h | 18.1 µM | > 100 µM | > 100 µM

Continued, in another order:

t1/2 [1] | EC50 [2] | EC90 [2] | t1/2 [5] | t1/2 [7] | Structure (SMILES) | IC50 [3] | IC50 [4] | IC50 [6]
13.3 h | 3 µM | 9.9 µM | 0.292 h | 34 h | CC[C@H](C)[C@H](N)C(=O)OC[C@@H]1OC[C@H](n2cc(C)c(=O)[nH]c2=O)O1.Cl | > 100 µM | > 100 µM | > 100 µM
8.67 h | 2.5 µM | 8.4 µM | 0.207 h | 22 h | Cc1cn([C@H]2CO[C@@H](COC(=O)CN)O2)c(=O)[nH]c1=O.Cl | > 100 µM | > 100 µM | > 100 µM
14.5 h | 3.3 µM | 12.4 µM | 0.298 h | 35.83 h | Cc1cn([C@H]2CO[C@@H](COC(=O)[C@@H](N)CC(C)C)O2)c(=O)[nH]c1=O.Cl | > 100 µM | > 100 µM | > 100 µM
5.33 h | 1.7 µM | 8 µM | 0.297 h | 7 h | Cc1cn([C@H]2CO[C@@H](COC(=O)[C@@H](N)Cc3c[nH]c4ccccc34)O2)c(=O)[nH]c1=O.Cl | > 100 µM | > 100 µM | > 100 µM
– | 23.5 µM | > 100 µM | 0.8 h | – | CCCCCCCCCCCCCCCC(=O)OC[C@@H]1OC[C@H](n2cc(C)c(=O)[nH]c2=O)O1 | 92.2 µM | > 100 µM | > 100 µM
26.67 h | 0.4 µM | 2.5 µM | 0.308 h | 53 h | CCCCC(=O)OC[C@@H]1OC[C@H](n2cc(C)c(=O)[nH]c2=O)O1 | 49 µM | > 100 µM | > 100 µM
30 h | 0.6 µM | 4.3 µM | 0.483 h | 54.17 h | CCCCCCCC(=O)OC[C@@H]1OC[C@H](n2cc(C)c(=O)[nH]c2=O)O1 | > 100 µM | > 100 µM | > 100 µM
14.5 h | 0.98 µM | 8.3 µM | 0.232 h | 26.67 h | Cc1cn([C@H]2CO[C@@H](COC(=O)[C@H](C)N)O2)c(=O)[nH]c1=O.Cl | > 100 µM | > 100 µM | > 100 µM
– | 0.4 µM | 3.2 µM | 0.683 h | – | CCCCCCCCCCCC(=O)OC[C@@H]1OC[C@H](n2cc(C)c(=O)[nH]c2=O)O1 | > 100 µM | > 100 µM | > 100 µM
– | – | 0.04 µM | – | – | Cc1cn([C@H]2C[C@H](N=[N+]=[N-])[C@@H](CO)O2)c(=O)[nH]c1=O [ZIDOVUDINE] | – | – | > 100 µM

— ChEMBL document CHEMBL1143390 (Bioorg Med Chem, 2009)
